Test results as given in ChEMBL document CHEMBL1833790, “N-(2-{3-[3,5-bis(trifluoromethyl)phenyl]ureido}ethyl)-glycyrrhetinamide (6b): a novel anticancer glycyrrhetinic acid derivative that targets the proteasome and displays anti-kinase activity” (J Med Chem, 2011).
The source made the active and inactive calls. The rule behind the calls is not given here.

How the values were obtained:
T98G = assay: Growth inhibition in apoptosis-resistant human T98G after 3 days by MTT assay; format: functional; conditions: 72 h
Outline: (§1)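 Cells grown in RPMI with 10% heat-inactivated FCS, 4 mM glutamine, gentamicin and penicillin–streptomycin. Drug exposure 3 days, growth read by MTT colorimetric assay. Nine concentrations from 0.01 to 100 μM in semilog steps, six replicates each; IC50 derived per cell line.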

SK-MEL-28 = assay: Growth inhibition in apoptosis-resistant human SK-MEL-28 after 3 days by MTT assay; format: functional; conditions: SK-MEL-28, 72 h; outline: as §1
U-373MG ATCC [1] = assay: Inhibition of trypsin-like activity of 20S proteasome in human U373 cells at 50 uM after 2 days by bioluminescence assay; format: cell-based
Outline: (§2)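 U373 GBM cells seeded at 5000 cells/mL and grown 48 h, then treated for two days. Cells washed in PBS and permeabilised with 0.025% digitonin. Proteasome-Glo reagent added with Suc-LLVY-Glo (chymotrypsin-like), Z-LRR-Glo (trypsin-like) or Z-nLPnLD-Glo (caspase-like) substrate. Luminescence read after 10 min in the dark and normalised to a parallel MTT viability assay; triplicates. MG-132 at 0.5 μM used as reference.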

[2] = molecular target: T1, Peroxisome proliferator-activated receptor gamma (Homo sapiens) (UniProt P37231); assay: Inhibition of PPARgamma activity in human U373 cells at 50 uM after 6 hrs by spectrophotometric analysis relative to control; format: cell-based; conditions: U-373MG ATCC
T1 sequence (whole entry): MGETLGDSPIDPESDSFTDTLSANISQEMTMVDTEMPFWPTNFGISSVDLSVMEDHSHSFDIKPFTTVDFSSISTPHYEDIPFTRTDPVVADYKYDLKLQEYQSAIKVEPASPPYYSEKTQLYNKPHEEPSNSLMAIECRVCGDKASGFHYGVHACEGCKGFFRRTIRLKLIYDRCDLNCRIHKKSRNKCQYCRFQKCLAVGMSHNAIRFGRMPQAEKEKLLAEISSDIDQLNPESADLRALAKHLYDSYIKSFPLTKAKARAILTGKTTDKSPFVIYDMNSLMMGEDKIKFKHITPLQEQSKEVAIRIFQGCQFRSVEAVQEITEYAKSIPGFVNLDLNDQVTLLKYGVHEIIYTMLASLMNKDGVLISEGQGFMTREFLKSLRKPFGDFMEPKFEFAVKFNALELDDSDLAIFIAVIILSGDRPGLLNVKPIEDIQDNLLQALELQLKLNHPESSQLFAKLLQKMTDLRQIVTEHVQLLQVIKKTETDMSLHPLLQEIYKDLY
Outline: (§3)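 Human U373 glioblastoma cells exposed to compound for 6 h, then detached with trypsin. Nuclear extracts prepared by hypotonic lysis with Nonidet P-40 and extraction buffer with protease inhibitor, clarified at 14 000 g, 4 °C. Extracts bound overnight at 4 °C in a PPAR-γ transcription factor ELISA kit, with primary antibody then HRP anti-rabbit. Absorbance read at 450 nm; triplicates, mean ± SD versus control.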

MCF7 = assay: Growth inhibition in apoptosis-sensitive human MCF7 after 3 days by MTT assay; format: functional; conditions: MCF7, 72 h; outline: as §1
[3] = Growth inhibition in apoptosis-resistant human U373 after 3 days by MTT assay; format: functional, U-373MG ATCC; conditions: U373 MG, 72 h; outline: as §1
[4] = Chemical stability of the compound in MEM cell culture medium after 7 days by HPLC analysis; format: physicochemical; conditions: read-out: Stability
Outline: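 Compound incubated in MEM culture medium at 37 °C for 7 days, then analysed by HPLC on RX-C8 (5 μm) column with MeOH–water 90:10 (0.1% TFA), diode-array detection. Expressed as % of incubated compound recovered.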

PC-3 = assay: Growth inhibition in apoptosis-sensitive human PC3 after 3 days by MTT assay; format: functional; conditions: PC-3, 72 h; outline: as §1
U-373MG ATCC [5] = assay: Activation of chymotrypsin-like activity of 20S proteasome in human U373 cells at 50 uM after 2 days by bioluminescence assay; format: cell-based
Outline: (§4)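 Chymotrypsin-like site, substrate Suc-LLVY-Glo. U373 cells were seeded at 5000 cells/mL for 48 h and exposed two days. After a PBS wash and 0.025% digitonin permeabilisation, Proteasome-Glo reagent was added. Bioluminescence was read after 10 min dark incubation. Triplicates, normalised by a concurrent MTT viability assay run in identical conditions.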

A549 = assay: Growth inhibition in apoptosis-resistant human A549 after 3 days by MTT assay; format: functional; conditions: A549, 72 h; outline: as §1
U-373MG ATCC [6] = assay: Activation of caspase-like activity of 20S proteasome in human U373 cells at 50 uM after 2 days by bioluminescence assay; format: cell-based
Outline: (§5)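 Caspase-like site, substrate Z-nLPnLD-Glo. U373 cells were plated at 5000 cells/mL for 48 h, then treated two days. Cells were PBS-washed and permeabilised with 0.025% digitonin before Proteasome-Glo reagent was added. Luminescence was read after 10 min in the dark. Triplicates, normalised to a parallel MTT viability assay under identical conditions.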

Hs 683 = assay: Growth inhibition in apoptosis-sensitive human Hs683 after 3 days by MTT assay; format: functional; conditions: Hs 683, 72 h; outline: as §1
B16-F10 = assay: Growth inhibition in mouse B16F10 after 3 days by MTT assay; format: functional; conditions: B16-F10, 72 h; outline: as §1
[7] = molecular target: T1, Peroxisome proliferator-activated receptor gamma (Homo sapiens); assay: Inhibition of PPARgamma activity in human U373 cells at 3 uM after 6 hrs by spectrophotometric analysis relative to control; format: cell-based; conditions: U-373MG ATCC; outline: as §3
U-373MG ATCC [8] = assay: Activation of caspase-like activity of 20S proteasome in human U373 cells at 3 uM after 2 days by bioluminescence assay; format: cell-based; outline: as §5
U-373MG ATCC [9] = assay: Inhibition of trypsin-like activity of 20S proteasome in human U373 cells at 3 uM after 2 days by bioluminescence assay; format: cell-based; outline: as §2
U-373MG ATCC [10] = assay: Activation of chymotrypsin-like activity of 20S proteasome in human U373 cells at 3 uM after 2 days by bioluminescence assay; format: cell-based; outline: as §4

Structure (SMILES)	GI50 (T98G) [µM]	GI50 (SK-MEL-28) [µM]	inhibition (U-373MG ATCC [1])	inhibition [2]	GI50 (MCF7) [µM]	GI50 [3] [µM]	remaining at 168 h [4] [%]	GI50 (PC-3) [µM]	Activity (U-373MG ATCC [5])	GI50 (A549) [µM]	Activity (U-373MG ATCC [6])	GI50 (Hs 683) [µM]	GI50 (B16-F10) [µM]	inhibition [7]	Activity (U-373MG ATCC [8])	inhibition (U-373MG ATCC [9])	Activity (U-373MG ATCC [10])
CC1(C)[C@@H](O)CC[C@]2(C)[C@H]3C(=O)C=C4[C@@H]5C[C@@](C)(C(=O)NCc6ccc(C(F)(F)F)cc6)CC[C@]5(C)CC[C@@]4(C)[C@]3(C)CC[C@@H]12	67	65	Active	Active	29	44	95	35	Active	37	Active	49	39				
COc1cc(/C=C/C(C)=O)ccc1OC(=O)[C@@]1(C)CC[C@]2(C)CC[C@]3(C)C(=CC(=O)[C@@H]4[C@@]5(C)CC[C@H](O)C(C)(C)[C@@H]5CC[C@]43C)[C@@H]2C1	3	3			3	2	68	2		2		3	3	Active	Active	Active	Active
